Reference: ChEMBL document CHEMBL3244139, “Antiarrhythmic activity of p-hydroxy-N-(2-diethylaminoethyl) benzamide (the p-hydroxy isostere of procainamide) in dogs and mice” (J Med Chem, 1977)
Calls of active or inactive are those of the source. The calls are words filed in the database; no cut-off is given here.

Legend:
[1] = tested on: Mus musculus; test: Antiarrhythmic activity in ip dosed ICR mouse assessed as protection against chloroform-induced ventricular fibrillation; format: functional; conditions: Heart
Outline: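 Male ICR mice, 28-35 days, mean 25 g, given drug ip, then after 10 min exposed to chloroform in a jar until breathing stopped. Protection meant no intermittent or continuous ventricular fibrillation at any point. Eight mice per dosage interval.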

[2] = tested on: Canis familiaris; test: Antiarrhythmic activity in aconitine-induced mongrel dog arrhythmic model assessed as decrease in ventricular rate rate measured at end of infusion at 50 +/- 24 mg/kg, iv (reference value: 205 +/- 65 BPM); format: functional, Canis lupus familiaris, Heart
[3] = tested on: Canis familiaris; test: Antiarrhythmic activity in aconitine-induced mongrel dog arrhythmic model assessed as mean arterial blood pressure measured at end of infusion at 50 +/- 24 mg/kg, iv (reference value: 70 +/- 8 mmHg); format: functional, Canis lupus familiaris, Artery
[4] = tested on: Canis familiaris; test: Antiarrhythmic activity in aconitine-induced mongrel dog arrhythmic model assessed as atrial rate at 50 +/- 24 mg/kg, iv after 20 +/- 3 mins from end of infusion; format: functional, Canis lupus familiaris, Heart
[5] = tested on: Canis familiaris; test: Antiarrhythmic activity in aconitine-induced mongrel dog arrhythmic model assessed as decrease in ventricular rate rate at 50 +/- 24 mg/kg, iv after 20 +/- 3 mins from end of infusion (reference value: 205 +/- 65 BPM); format: functional, Canis lupus familiaris, Heart
[6] = tested on: Plasma; test: Drug metabolism in mongrel dog assessed as ester of p-acetoxy-N-(2-diethylaminoethyl)benzamide level in plasma; format: ADME, cell-free, Canis lupus familiaris
Outline: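 Dog plasma taken at end of infusion was extracted as for the phenol but without internal standard. Spotted on silica gel F254 TLC, developed with acetone-methanol (1:1), and quantified by densitometry.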

[7] = Stability in human plasma assessed as hydrolysis at 20 ug/ml after 5 mins at room temperature; format: ADME, cell-free; conditions: read-out: Drug degradation
Outline: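 Ester at 20 µg/ml held in fresh human plasma for 5 min at room temperature. Comparison conditions: plasma plus 10^-5 M physostigmine, and saline. Standards extracted and measured by TLC densitometry.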

[8] = tested on: Plasma; test: Plasma concentration in mongrel dog at 50 +/- 24 mg/kg, iv; format: ADME, organism-based, Canis lupus familiaris; set-up: route intravenous; conditions: in vivo
Outline: (§1)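 Plasma withdrawn from each aconitine-treated dog when iv infusion was discontinued; drug measured by TLC densitometry.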

[9] = tested on: Canis familiaris; test: Antiarrhythmic activity in aconitine-induced mongrel dog arrhythmic model assessed as atrial rate measured at end of infusion at 50 +/- 24 mg/kg, iv; format: functional, Canis lupus familiaris, Heart
[10] = tested on: Canis familiaris; test: Antiarrhythmic activity in aconitine-induced mongrel dog arrhythmic model assessed as mean arterial blood pressure measured at end of infusion at 48 +/- 38 mg/kg, iv (reference value: 70 +/- 8 mmHg); format: functional, Canis lupus familiaris, Artery
[11] = tested on: Canis familiaris; test: Antiarrhythmic activity in aconitine-induced mongrel dog arrhythmic model assessed as atrial rate at 48 +/- 38 mg/kg, iv after 17 +/- 16 mins from end of infusion; format: functional, Canis lupus familiaris, Heart
[12] = tested on: Canis familiaris; test: Antiarrhythmic activity in aconitine-induced mongrel dog arrhythmic model assessed as decrease in ventricular rate rate at 48 +/- 38 mg/kg, iv after 17 +/- 16 mins from end of infusion (reference value: 205 +/- 65 BPM); format: functional, Canis lupus familiaris, Heart
[13] = Antiarrhythmic activity in mongrel dog Purkinje fiber assessed as rate of phase 0 depolarization (dV/dt) at 10 ug/ml by Single Cell Potentials/electrophysiological technique (reference value: 491 +/- 40 V/s); format: functional, Canis lupus familiaris
[14] = Antiarrhythmic activity in mongrel dog Purkinje fiber assessed as rate of phase 0 depolarization (dV/dt) at 20 ug/ml by Single Cell Potentials/electrophysiological technique (reference value: 474 +/- 57 V/s); format: functional, Canis lupus familiaris
[15] = Antiarrhythmic activity in mongrel dog Purkinje fiber assessed as 50% repolarization time at 10 ug/ml by Single Cell Potentials/electrophysiological technique (reference value: 244 +/- 15 ms); format: functional, Canis lupus familiaris
[16] = Antiarrhythmic activity in mongrel dog Purkinje fiber assessed as 50% repolarization time at 20 ug/ml by Single Cell Potentials/electrophysiological technique (reference value: 223 +/- 11 ms); format: functional, Canis lupus familiaris
[17] = Antiarrhythmic activity in mongrel dog Purkinje fiber assessed as 90% repolarization time at 10 ug/ml by Single Cell Potentials/electrophysiological technique (reference value: 274 +/- 30 ms); format: functional, Canis lupus familiaris
[18] = Antiarrhythmic activity in mongrel dog Purkinje fiber assessed as 90% repolarization time at 20 ug/ml by Single Cell Potentials/electrophysiological technique (reference value: 284 +/- 12 ms); format: functional, Canis lupus familiaris
[19] = Antiarrhythmic activity in mongrel dog Purkinje fiber assessed as spontaneous intrinsic rate at 10 ug/ml by Single Cell Potentials/electrophysiological technique (reference value: 33 +/- 5 BPM); format: functional, Canis lupus familiaris
[20] = Antiarrhythmic activity in mongrel dog Purkinje fiber assessed as spontaneous intrinsic rate at 20 ug/ml by Single Cell Potentials/electrophysiological technique (reference value: 35 +/- 7 BPM); format: functional, Canis lupus familiaris
[21] = Toxicity in ip dosed ICR mouse assessed as acute mortality; format: organism-based; conditions: in vivo
Outline: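 Male ICR mice, 28-35 days old (av wt 26 g), in groups of ten per dose level, given drug ip. Deaths recorded at 10, 15, 30, 60, 120 and 210 min after injection to set acute mortality.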

[22] = Therapeutic index, ratio of LD50 for ICR mouse assessed as acute mortality to ED50 for protection against chloroform-induced ventricular fibrillation in ICR mouse; format: organism-based, Cardiac ventricle; conditions: in vivo, read-out: Ratio LD50/ED50
Outline: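 Male ICR mice, 28-35 days old, dosed ip. For ED50, 8 mice per dose went into a chloroform jar 10 min after dosing and were kept there until breathing stopped; mice with no intermittent or continuous ventricular fibrillation counted as protected. ED50 was derived by Litchfield-Wilcoxon. LD50 came from acute mortality in 10 mice per dose. Index reported as LD50/ED50.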

[23] = tested on: Plasma; test: Plasma concentration in mongrel dog at 48 +/- 38 mg/kg, iv; format: ADME, organism-based, Canis lupus familiaris; set-up: route intravenous; conditions: in vivo; outline: as §1
[24] = tested on: Canis familiaris; test: Antiarrhythmic activity in aconitine-induced mongrel dog arrhythmic model assessed as atrial rate measured at end of infusion at 48 +/- 38 mg/kg, iv; format: functional, Canis lupus familiaris, Heart
[25] = tested on: Canis familiaris; test: Antiarrhythmic activity in aconitine-induced mongrel dog arrhythmic model assessed as decrease in ventricular rate rate measured at end of infusion at 48 +/- 38 mg/kg, iv (reference value: 205 +/- 65 BPM); format: functional, Canis lupus familiaris, Heart
[26] = tested on: Canis familiaris; test: Antiarrhythmic activity in aconitine-induced mongrel dog arrhythmic model assessed as mean arterial blood pressure measured at end of infusion at 59 +/- 25 mg/kg, iv (reference value: 70 +/- 8 mmHg); format: functional, Canis lupus familiaris, Artery
[27] = tested on: Canis familiaris; test: Antiarrhythmic activity in aconitine-induced mongrel dog arrhythmic model assessed as atrial rate at 59 +/- 25 mg/kg, iv after 16 +/- 10 mins from end of infusion; format: functional, Canis lupus familiaris, Heart
[28] = tested on: Canis familiaris; test: Antiarrhythmic activity in aconitine-induced mongrel dog arrhythmic model assessed as decrease in ventricular rate at 59 +/- 25 mg/kg, iv after 16 +/- 10 mins from end of infusion (reference value: 205 +/- 65 BPM); format: functional, Canis lupus familiaris, Heart
[29] = Antiarrhythmic activity in mongrel dog Purkinje fiber assessed as rate of phase 0 depolarization (dV/dt) at 5 ug/ml by Single Cell Potentials/electrophysiological technique (reference value: 439 +/- 47 V/s); format: functional, Canis lupus familiaris
[30] = Antiarrhythmic activity in mongrel dog Purkinje fiber assessed as rate of phase 0 depolarization (dV/dt) at 20 ug/ml by Single Cell Potentials/electrophysiological technique (reference value: 478 +/- 67 V/s); format: functional, Canis lupus familiaris
[31] = Antiarrhythmic activity in mongrel dog Purkinje fiber assessed as 50% repolarization time at 5 ug/ml by Single Cell Potentials/electrophysiological technique (reference value: 200 +/- 6 ms); format: functional, Canis lupus familiaris
[32] = Antiarrhythmic activity in mongrel dog Purkinje fiber assessed as 50% repolarization time at 20 ug/ml by Single Cell Potentials/electrophysiological technique (reference value: 236 +/- 9 ms); format: functional, Canis lupus familiaris
[33] = Antiarrhythmic activity in mongrel dog Purkinje fiber assessed as 90% repolarization time at 5 ug/ml by Single Cell Potentials/electrophysiological technique (reference value: 282 +/- 8 ms); format: functional, Canis lupus familiaris
[34] = Antiarrhythmic activity in mongrel dog Purkinje fiber assessed as 90% repolarization time at 20 ug/ml by Single Cell Potentials/electrophysiological technique (reference value: 302 +/- 12 ms); format: functional, Canis lupus familiaris
[35] = Antiarrhythmic activity in mongrel dog Purkinje fiber assessed as spontaneous intrinsic rate at 5 ug/ml by Single Cell Potentials/electrophysiological technique (reference value: 19 +/- 4 BPM); format: functional, Canis lupus familiaris
[36] = Antiarrhythmic activity in mongrel dog Purkinje fiber assessed as spontaneous intrinsic rate at 20 ug/ml by Single Cell Potentials/electrophysiological technique (reference value: 22 +/- 5 BPM); format: functional, Canis lupus familiaris
[37] = Antiarrhythmic activity in mongrel dog Purkinje fiber assessed as maximum diastolic potential at 5 ug/ml (reference value: -93 +/- 2 mV) by Single Cell Potentials/electrophysiological technique; format: functional, Canis lupus familiaris
[38] = Antiarrhythmic activity in mongrel dog Purkinje fiber assessed as maximum diastolic potential at 20 ug/ml (reference value: -93 +/- 2 mV) by Single Cell Potentials/electrophysiological technique; format: functional, Canis lupus familiaris
[39] = Antiarrhythmic activity in mongrel dog Purkinje fiber assessed as action potential at 5 ug/ml (reference value: 127 +/- 2 mV) by Single Cell Potentials/electrophysiological technique; format: functional, Canis lupus familiaris
[40] = Antiarrhythmic activity in mongrel dog Purkinje fiber assessed as action potential at 20 ug/ml (reference value: 128 +/- 3 mV) by Single Cell Potentials/electrophysiological technique; format: functional, Canis lupus familiaris
[41] = tested on: Plasma; test: Drug metabolism in mongrel dog assessed as p-hydroxy-N-(2-diethylaminoethyl)benzamide level in plasma; format: ADME, cell-free, Canis lupus familiaris
Outline: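 Dog plasma sampled when infusion ended. Extracted with NaCl and internal standard and run on TLC (benzene/28% ammonia/acetone/dioxane 5:8:80:5). Quantified by reflectance densitometry, 260-nm illumination, as fluorescence quenching. Peak areas read against standard curves, linear over 0.1-0.8 µg per plate.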

[42] = tested on: Plasma; test: Plasma concentration in mongrel dog at 59 +/- 25 mg/kg, iv; format: ADME, organism-based, Canis lupus familiaris; set-up: route intravenous; conditions: in vivo; outline: as §1
[43] = tested on: Canis familiaris; test: Antiarrhythmic activity in aconitine-induced mongrel dog arrhythmic model assessed as atrial rate measured at end of infusion at 59 +/- 25 mg/kg, iv; format: functional, Canis lupus familiaris, Heart
[44] = tested on: Canis familiaris; test: Antiarrhythmic activity in aconitine-induced mongrel dog arrhythmic model assessed as decrease in ventricular rate measured at end of infusion at 59 +/- 25 mg/kg, iv (reference value: 205 +/- 65 BPM); format: functional, Canis lupus familiaris, Heart
[45] = tested on: Mus musculus; test: Antiarrhythmic activity in ICR mouse assessed as protection against chloroform-induced ventricular fibrillation at 233 to 240 mg/kg, ip; format: functional
Outline: (§2)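 ICR male mice, 28-35 days old, average weight 25 g, dosed ip. After 10 min they were placed in a chloroform jar and anesthetized. A mouse counted as protected if no intermittent or continuous ventricular fibrillation appeared before breathing ceased. Definite fibrillation counted as unprotected even if it later changed rhythm. Eight mice per dose.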

[46] = tested on: Mus musculus; test: Antiarrhythmic activity in ICR mouse assessed as protection against chloroform-induced ventricular fibrillation at 100 mg/kg, ip; format: functional, organism-based; set-up: dose 100 mg/kg; conditions: Heart; outline: as §2

CCN(CC)CCNC(=O)c1ccc(NC(C)=O)cc1.Cl [ACECAINIDE HYDROCHLORIDE]
ED50 [1]: 110 mg/kg

CCN(CC)CCNC(=O)c1ccc(OC(C)=O)cc1.Cl
Activity [2]: 173 bpm | Activity [3]: 70 mmHg | Activity [4]: 373 bpm | Activity [5]: 183 bpm | Drug metabolism [6]: < 0.5 µg/mL | metabolised at 5 min, 20 ug/ml [7]: 60% | Cp [8]: < 0.5 µg/mL | Activity [9]: 173 bpm

CCN(CC)CCNC(=O)c1ccc(N)cc1.Cl [PROCAINAMIDE HYDROCHLORIDE]
Activity [10]: 68 mmHg | Activity [11]: 283 bpm | Activity [12]: 215 bpm | Activity [13]: 421 V/s | Activity [14]: 411 V/s | Time [15]: 265 ms | Time [16]: 239 ms | Time [17]: 334 ms | Time [18]: 316 ms | Activity [19]: 24 bpm | Activity [20]: 23 bpm | ED50 [1]: 137 mg/kg | LD50 [21]: 255 mg/kg | selectivity ratio [22]: 1.8 | Cp [23]: 118 µg/mL | Activity [24]: 225 bpm | Activity [25]: 203 bpm

CCN(CC)CCNC(=O)c1ccc(O)cc1.Cl
Activity [26]: 64 mmHg | Activity [27]: 278 bpm | Activity [28]: 160 bpm | Activity [29]: 396 V/s | Activity [30]: 423 V/s | Time [31]: 250 ms | Time [32]: 280 ms | Time [33]: 344 ms | Time [34]: 381 ms | Activity [35]: 20 bpm | Activity [36]: 16 bpm | ED50 [1]: 157 mg/kg | LD50 [21]: 335 mg/kg | selectivity ratio [22]: 2.1 | Activity [37]: -95 mV | Activity [38]: -94 mV | Activity [39]: 127 mV | Activity [40]: 126 mV | Drug metabolism [41]: 97 µg/mL | Cp [42]: 137 µg/mL | Activity [43]: 210 bpm | Activity [44]: 197 bpm

CCN(CC)CCNC(=O)c1ccccc1
Activity ([45]; Heart): inactive | Activity [46]: inactive

CCN(CC)CCNC(=O)c1ccc([N+](=O)[O-])cc1.Cl
Activity ([45]; dose mg/kg 233-240, route intraperitoneal): 38%
